# Reference: ChEMBL document CHEMBL4270599, “Synthesis of a 3'-C-ethynyl-β-d-ribofuranose purine nucleoside library: Discovery of C7-deazapurine analogs as potent antiproliferative nucleosides” (Eur J Med Chem, 2018)
# Tests used:
# CCRF-CEM = test: Antiproliferative activity against human CEM cells after 72 hrs by Coulter counter method; format: functional, cell-based
# Summary of the method: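 Cell count assay in 96-well microtiter plates; (5–7.5) × 10⁴ tumor cells per well plus test compound. Cells proliferated at 37 °C in humidified CO₂-controlled atmosphere, 48 h for murine leukemia L1210, 72 h for human lymphocytic CEM and cervix carcinoma HeLa. Counted by Coulter counter; IC₅₀ is the concentration that inhibits proliferation by 50%.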
# SF-539 [1] = test: Cytotoxicity against human SF539 cells after 48 hrs by SRB assay; format: functional; details: SF-539, 48 h; for GI50: read-out: pGI50 (converted)
# MDA-MB-435 [2] = test: Cytotoxicity against human MDA-MB-435 cells after 48 hrs by SRB assay; format: functional; details: MDA-MB-435, 48 h; for GI50: read-out: pGI50 (converted); for CC50: read-out: pLC50 (the source's name) (converted)
# OVCAR-8 [3] = test: Cytotoxicity against human OVCAR8 cells after 48 hrs by SRB assay; format: functional; details: OVCAR-8, 48 h; for GI50: read-out: pGI50 (converted); for CC50: read-out: pLC50 (the source's name) (converted)
# TK-10 = test: Cytotoxicity against human TK10 cells after 48 hrs by SRB assay; format: functional; details: TK-10, 48 h; for CC50: read-out: LC50 (the source's name); for GI50: read-out: pGI50 (converted)
# UO-31 = test: Cytotoxicity against human UO31 cells after 48 hrs by SRB assay; format: functional; details: UO-31, 48 h; for GI50: read-out: pGI50 (converted)
# RPMI-8226 = test: Growth inhibition of human RPMI8226 cells assessed as cell growth at 10^-8 M incubated for 48 hrs by sulforhodamine B assay relative to control; format: functional; details: RPMI-8226, 48 h, read-out: Activity
# A549 = test: Growth inhibition of human A549/ATCC cells assessed as cell growth at 10^-8 M incubated for 48 hrs by sulforhodamine B assay relative to control; format: functional; details: A549, 48 h, read-out: Activity
# MDA-MB-231 = test: Growth inhibition of human MDA-MB-231 cells assessed as cell growth at 10^-8 M incubated for 48 hrs by sulforhodamine B assay relative to control; format: functional; details: MDA-MB-231, 48 h, read-out: Activity
# EKVX = test: Growth inhibition of human EKVX cells assessed as cell growth at 10^-7 M incubated for 48 hrs by sulforhodamine B assay relative to control; format: functional; details: read-out: Activity
# NCI-H23 = test: Growth inhibition of human NCI-H23 cells assessed as cell growth at 10^-7 M incubated for 48 hrs by sulforhodamine B assay relative to control; format: functional; details: NCI-H23, 48 h, read-out: Activity
# NCI-H460 = test: Growth inhibition of human NCI-H460 cells assessed as cell growth at 10^-7 M incubated for 48 hrs by sulforhodamine B assay relative to control; format: functional; details: NCI-H460, 48 h, read-out: Activity
# COLO 205 [4] = test: Growth inhibition of human COLO205 cells assessed as cell growth at 10^-7 M incubated for 48 hrs by sulforhodamine B assay relative to control; format: functional; details: COLO 205, 48 h, read-out: Activity
# LOX IMVI = test: Growth inhibition of human LOXIMVI cells assessed as cell growth at 10^-7 M incubated for 48 hrs by sulforhodamine B assay relative to control; format: functional; details: read-out: Activity
# SK-MEL-28 = test: Growth inhibition of human SK-MEL-28 cells assessed as cell growth at 10^-7 M incubated for 48 hrs by sulforhodamine B assay relative to control; format: functional; details: SK-MEL-28, 48 h, read-out: Activity
# OVCAR-8 [5] = test: Growth inhibition of human OVCAR8 cells assessed as cell growth at 10^-7 M incubated for 48 hrs by sulforhodamine B assay relative to control; format: functional; details: OVCAR-8, 48 h, read-out: Activity
# DU-145 [6] = test: Growth inhibition of human DU145 cells assessed as cell growth at 10^-7 M incubated for 48 hrs by sulforhodamine B assay relative to control; format: functional; details: DU-145, 48 h, read-out: Activity
# MCF7 = test: Growth inhibition of human MCF7 cells assessed as cell growth at 10^-7 M incubated for 48 hrs by sulforhodamine B assay relative to control; format: functional; details: MCF7, 48 h, read-out: Activity
# Hs-578T = test: Growth inhibition of human Hs 578T cells assessed as cell growth at 10^-7 M incubated for 48 hrs by sulforhodamine B assay relative to control; format: functional; details: read-out: Activity
# HOP-62 = test: Growth inhibition of human HOP62 cells assessed as cell growth at 10^-6 M incubated for 48 hrs by sulforhodamine B assay relative to control; format: functional; details: HOP-62, 48 h, read-out: Activity
# SF-539 [7] = test: Growth inhibition of human SF539 cells assessed as cell growth at 10^-6 M incubated for 48 hrs by sulforhodamine B assay relative to control; format: functional; details: SF-539, 48 h, read-out: Activity
# MDA-MB-435 [8] = test: Growth inhibition of human MDA-MB-435 cells assessed as cell growth at 10^-6 M incubated for 48 hrs by sulforhodamine B assay relative to control; format: functional; details: MDA-MB-435, 48 h, read-out: Activity
# SN12C = test: Growth inhibition of human SN12C cells assessed as cell growth at 10^-6 M incubated for 48 hrs by sulforhodamine B assay relative to control; format: functional; details: read-out: Activity
# DU-145 [9] = test: Growth inhibition of human DU145 cells assessed as cell growth at 10^-6 M incubated for 48 hrs by sulforhodamine B assay relative to control; format: functional; details: DU-145, 48 h, read-out: Activity
# MOLT-4 = test: Growth inhibition of human MOLT4 cells assessed as cell growth at 10^-5 M incubated for 48 hrs by sulforhodamine B assay relative to control; format: functional; details: MOLT-4, 48 h, read-out: Activity
# NCI-H226 = test: Growth inhibition of human NCI-H226 cells assessed as cell growth at 10^-5 M incubated for 48 hrs by sulforhodamine B assay relative to control; format: functional; details: NCI-H226, 48 h, read-out: Activity
# COLO 205 [10] = test: Growth inhibition of human COLO205 cells assessed as cell growth at 10^-5 M incubated for 48 hrs by sulforhodamine B assay relative to control; format: functional; details: COLO 205, 48 h, read-out: Activity
# SF-268 = test: Growth inhibition of human SF268 cells assessed as cell growth at 10^-5 M incubated for 48 hrs by sulforhodamine B assay relative to control; format: functional; details: SF-268, 48 h, read-out: Activity
# Malme-3M = test: Growth inhibition of human MALME-3M cells assessed as cell growth at 10^-5 M incubated for 48 hrs by sulforhodamine B assay relative to control; format: functional; details: read-out: Activity
# BT-549 = test: Growth inhibition of human BT549 cells assessed as cell growth at 10^-5 M incubated for 48 hrs by sulforhodamine B assay relative to control; format: functional; details: BT-549, 48 h, read-out: Activity
# OVCAR-5 = test: Growth inhibition of human OVCAR5 cells assessed as cell growth at 10^-4 M incubated for 48 hrs by sulforhodamine B assay relative to control; format: functional; details: OVCAR-5, 48 h, read-out: Activity
# [11] = read-out: LC50 (the source's name)
# [12] = read-out: pLC50 (the source's name) (converted)
smiles,measurement,setting,value
C#C[C@@]1(O)[C@@H](CO)O[C@@H](n2ccc3c(N)ncnc32)[C@@H]1O,IC50,CCRF-CEM,0.71 µM
same,CC50,SF-539 [1]; [11],11.6 µM
same,TGI,SF-539 [1]; read-out: TGI,4.44 µM
same,GI50,SF-539 [1],1.91 µM
same,CC50,SF-539 [1]; [12],11.7 µM
same,TGI,SF-539 [1]; read-out: pTGI (converted),4.47 µM
same,TGI,MDA-MB-435 [2]; read-out: TGI,3.49 µM
same,GI50,MDA-MB-435 [2],1.48 µM
same,CC50,MDA-MB-435 [2],8.13 µM
same,TGI,MDA-MB-435 [2]; read-out: pTGI (converted),3.47 µM
same,TGI,OVCAR-8 [3]; read-out: TGI,4.11 µM
same,GI50,OVCAR-8 [3],1.02 µM
same,CC50,OVCAR-8 [3],34.7 µM
same,TGI,OVCAR-8 [3]; read-out: pTGI (converted),4.07 µM
same,CC50,TK-10,> 100 µM
same,TGI,TK-10; read-out: TGI,9.48 µM
same,GI50,TK-10,2.63 µM
same,TGI,TK-10; read-out: pTGI (converted),9.55 µM
same,TGI,UO-31; read-out: TGI,3.58 µM
same,GI50,UO-31,1.41 µM
same,TGI,UO-31; read-out: pTGI (converted),3.55 µM
same,growth at 0.01 µM,RPMI-8226,103%
same,growth at 0.01 µM,A549,100%
same,growth at 0.01 µM,MDA-MB-231,104%
same,growth at 0.1 µM,EKVX,92%
same,growth at 0.1 µM,NCI-H23,93%
same,growth at 0.1 µM,NCI-H460,91%
same,growth at 0.1 µM,COLO 205 [4],97%
same,growth at 0.1 µM,LOX IMVI,99%
same,growth at 0.1 µM,SK-MEL-28,97%
same,growth at 0.1 µM,OVCAR-8 [5],106%
same,growth at 0.1 µM,DU-145 [6],98%
same,growth at 0.1 µM,MCF7,73%
same,growth at 0.1 µM,Hs-578T,100%
same,growth at 1 µM,HOP-62,77%
same,growth at 1 µM,SF-539 [7],88%
same,growth at 1 µM,MDA-MB-435 [8],73%
same,growth at 1 µM,SN12C,45%
same,growth at 1 µM,DU-145 [9],34%
same,growth at 10 µM,MOLT-4,2%
same,growth at 10 µM,NCI-H226,-42%
same,growth at 10 µM,COLO 205 [10],-54%
same,growth at 10 µM,SF-268,5%
same,growth at 10 µM,Malme-3M,-25%
same,growth at 10 µM,BT-549,-63%
same,growth at 100 µM,OVCAR-5,-31%
C#C[C@@]1(O)[C@@H](CO)O[C@@H](n2cc(F)c3c(N)ncnc32)[C@@H]1O,IC50,CCRF-CEM,0.16 µM
same,CC50,SF-539 [1]; [11],> 100 µM
same,TGI,SF-539 [1]; read-out: TGI,5.29 µM
same,GI50,SF-539 [1],1.32 µM
same,TGI,SF-539 [1]; read-out: pTGI (converted),5.25 µM
same,TGI,MDA-MB-435 [2]; read-out: TGI,3.26 µM
same,GI50,MDA-MB-435 [2],0.417 µM
same,CC50,MDA-MB-435 [2],45.7 µM
same,TGI,MDA-MB-435 [2]; read-out: pTGI (converted),3.24 µM
same,TGI,OVCAR-8 [3]; read-out: TGI,3.69 µM
same,GI50,OVCAR-8 [3],0.257 µM
same,CC50,OVCAR-8 [3],> 100 µM
same,TGI,OVCAR-8 [3]; read-out: pTGI (converted),3.72 µM
same,CC50,TK-10,> 100 µM
same,TGI,TK-10; read-out: TGI,6.56 µM
same,GI50,TK-10,0.741 µM
same,TGI,TK-10; read-out: pTGI (converted),6.61 µM
same,TGI,UO-31; read-out: TGI,2.48 µM
same,GI50,UO-31,0.468 µM
same,CC50,UO-31; [12],> 100 µM
same,TGI,UO-31; read-out: pTGI (converted),2.51 µM
same,growth at 0.01 µM,RPMI-8226,94%
same,growth at 0.01 µM,A549,93%
same,growth at 0.01 µM,MDA-MB-231,99%
same,growth at 0.1 µM,EKVX,86%
same,growth at 0.1 µM,NCI-H23,91%
same,growth at 0.1 µM,NCI-H460,76%
same,growth at 0.1 µM,COLO 205 [4],81%
same,growth at 0.1 µM,LOX IMVI,87%
same,growth at 0.1 µM,SK-MEL-28,95%
same,growth at 0.1 µM,OVCAR-8 [5],74%
same,growth at 0.1 µM,DU-145 [6],92%
same,growth at 0.1 µM,MCF7,51%
same,growth at 0.1 µM,Hs-578T,106%
same,growth at 1 µM,HOP-62,33%
same,growth at 1 µM,SF-539 [7],60%
same,growth at 1 µM,MDA-MB-435 [8],28%
same,growth at 1 µM,SN12C,17%
same,growth at 1 µM,DU-145 [9],16%
same,growth at 10 µM,MOLT-4,2%
same,growth at 10 µM,NCI-H226,-44%
same,growth at 10 µM,COLO 205 [10],-52%
same,growth at 10 µM,SF-268,7%
same,growth at 10 µM,Malme-3M,-34%
same,growth at 10 µM,BT-549,-28%
same,growth at 100 µM,OVCAR-5,7%
